The record followed here is ChEMBL document CHEMBL1122586, “Cytochrome P-455 nm complex formation in the metabolism of phenylalkylamines. 8. Stereoselectivity in metabolic intermediary complex formation with a series of chiral 2-substituted 1-phenyl-2-aminoethanes” (J Med Chem, 1984).

The nature of data set [1]: Apparent Michaelis-Menten constant (Km (app)) for the metabolic intermediary complex formation was reported. To be noted: read-out: Km app. Type of data set: ADME. In short, it runs like this:
(§1)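 Liver microsomes from male Sprague-Dawley rats (200–240 g) pretreated with phenobarbital ip (three daily injections of 80, then 40 mg/kg on day 4), isolated by gel filtration. Incubation at 25 °C, 1 mg/mL protein, 50 mM potassium phosphate pH 7.5, 10 mM MgCl2, with substrate. Started by NADPH. ΔA455–490 per μmol P-450 versus time read by difference spectroscopy. Vmax(obsd) and Km(app) come from linear plots over a defined substrate range.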

Data set [2] is described as follows: Compound was tested for the maximal velocity of metabolic intermediary complex formation. Type of data set: ADME. In short, it runs like this: as §1

Broadly, the Km is the substrate concentration at which the rate is half of its maximum.

For the compound `CCCC[C@H](N)Cc1ccccc1.Cl`, the Km in data set [1] came out at 21 µM. In addition, the Vmax in data set [2] is listed as 10.5.
As for `CCCC[C@@H](N)Cc1ccccc1.Cl`, the Km in data set [1] came out at 16 µM. For the same compound, the Vmax in data set [2] is 5.7.
Regarding `CCC(N)Cc1ccccc1.Cl` (stereo unspecified), the Km in data set [1] stood at 30 µM. Besides, the Vmax in data set [2] came out at 4.
As to `C[C@H](N)Cc1ccccc1.Cl`, the Km in data set [1] is around 280 µM. The Vmax in data set [2] is given as ~ 1.6.
`C[C@@H](N)Cc1ccccc1.Cl`: the Km in data set [1] is around 270 µM. Moreover, the Vmax in data set [2] is reported as ~ 1.5.
`CC[C@@H](N)Cc1ccccc1.Cl`: the Km in data set [1] is 23 µM. Besides, the Vmax in data set [2] is recorded as 3.2.
As for `CCC[C@H](N)Cc1ccccc1.Cl`, the Michaelis-Menten constant (Km) in data set [1] was determined as 32 µM. Further, the Vmax in data set [2] came to 9.1.
With `CCC[C@@H](N)Cc1ccccc1.Cl`, in data set [1], the Michaelis-Menten constant (Km) is 28 µM. The Vmax in data set [2] was 5.1.
